Test system: MS2 coat protein
Test: apparent Kd, MS2 coat protein; higher = weaker binding; RNA-MaP array; FMN 200 µM where present
Method in brief: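 Stalled E. coli RNA polymerase transcribed each design on Illumina sequencing-chip clusters. The clusters were titrated with SNAP-549-labelled MS2 coat protein, starting at 0.7 or 1.5 nM and doubling up to 3 µM, first without ligand and then with constant ligand, in 100 mM Tris-HCl pH 7.5, 80 mM KCl, 4 mM MgCl2, BSA, DTT, yeast tRNA and Tween-20. Green signal was normalised to red-channel RNA signal and to the control-cluster median Fmax. The apparent Kd is the median of filtered binding-curve fits made for each cluster.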

[1] = designed as: OFF switch for flavin mononucleotide, no ligand
[2] = ligand present: flavin mononucleotide, designed as: OFF switch for flavin mononucleotide
[3] = designed as: ON switch for flavin mononucleotide, no ligand
[4] = ligand present: flavin mononucleotide, designed as: ON switch for flavin mononucleotide

| Sequence | apparent Kd [1] [nM] | apparent Kd [2] [nM] | apparent Kd [3] [nM] | apparent Kd [4] [nM] |
| --- | --- | --- | --- | --- |
| CUUACGCGAGGAUAUACAUGAGGAUCACCCAUGUAACGGUGUGUAAUAUAUAUUGCGUGUAGAAGGUGUGUGGG | 87 | 101 | – | – |
| CUUCCAGUUGCAGGAUAUCGAGAGGAGAGAUUACGAGAAGGGCAACAUGAGGAUCACCCAUGUAUGUGCUUGGGACAACCUAUC | 16.8 | 107 | – | – |
| CUUCGACAUGAGGAUCACCCAUGUCAGGAUAUUGUUUAUCUGGUUUUUUACAGAUAUACAAGAAGGGAUGUGUU | 27.5 | 24.6 | – | – |
| CUUCUGUAAGGAUAUUGCGAUAAGCAUGACAUCGCCGGUCGCAAGAAGGUACAUGAGGAUCACCCAUGUGCGGU | 161 | 152 | – | – |
| CUUCUGUGAGGAUAUGUUAGCUCCCGGCAUGUCGCUGGGAGACAGAAGGCACAUGAGGAUCACCCAUGUGGGCG | 34 | 161 | – | – |
| CUUGUACAUGAGGAUCACCCAUGUUAGGAUAUCUCGCCGUCGGCUUGCCGACGGUAUUAGAGAAGGGACAAGGG | 22.5 | 26.7 | – | – |
| CUUUAGUGAGGAUAUCAGUAGUAAUACAAUAGUAUUACUAUUGAGAAGGCACAUGAGGAUCACCCAUGUUCCUC | 24.6 | 141 | – | – |
| CUUUCGUGAGGAUAUCAGUAGUAAUAAAAUAAAAUUACUACUGAGAAGGCACAUGAGGAUCACCCAUGUUCCUC | 25 | 138 | – | – |
| CUUUCGUGAGGAUAUGUGGCUUCGAACGUGAGAUCGAGGCUACAGAAGGCACAUGAGGAUCACCCAUGUUCCUC | 34.3 | 395 | – | – |
| CUUUUAUUGGUCCAUUUUUUCUACAUGAGGAUCACCCAUGUGCAGGAUAUCGUGAUUAUUAUCAACGAGAAGGGCAGAUUCACG | 29.8 | 78.4 | – | – |
| CUUUUGUGAGGAUAUCAGUAGUAGAACAAUAGUACUACUACUGAGAAGGCACAUGAGGAUCACCCAUGUACCUC | 19.4 | 69.7 | – | – |
| CUUUUGUGAGGAUAUCAGUGGUAAAACAAUAGUAUUACUACUGAGAAGGCACAUGAGGAUCACCCAUGUUCCUC | 47.1 | 304 | – | – |
| CUUUUGUGAGGAUAUCAGUUGUAAAUAAAUAAAAUUACUACUGAGAAGGCACAUGAGGAUCACCCAUGUUCCUC | 38.1 | 198 | – | – |
| CUUUUGUGAGGAUAUUAGUAGUAGAUAGUUGGUGGUGUUGCUGAGAAGGCACAUGAGGAUCACCCAUGUACAAC | 344 | 335 | – | – |
| CUUUUGUGAGGAUAUUGGUAGUAAAUGAAUAAAAUUAUUACCGAGAAGGUACAUGAGGAUCACCCAUGUUCCUC | 19.4 | 27.9 | – | – |
| GAAAUUACAUGAGGAUCACCCAUGUAGGAUAUCGCUAUUGUAAUCAUGUUACAUGAUUACAAUAGCGAGAAGGACGUGAGAAAG | 22.9 | 25.6 | – | – |
| GAACCUAAGUUAGGAUAUGUCUAAGAAAGCUGACAUGAGGAUCACCCAUGUGAAUGCAAAGAAUGGCAGAAGGGAUAUGGGUGG | – | – | 73 | 76.8 |
| GAACGUGAUGUAAGGAUAUGUAGCCAUCGAGGCGUAUAGAAGGUACAUGAGGAUCACCCAUGUGAGCUCGUUAU | 36.7 | 44.6 | – | – |
| GAACUGAAGCAUAGCUUUAGUCGUACAUGAGGAUCACCCAUGUAGGAUAUGGUAGGCAUCGCUUACUAGAAGGAUAGAGUGAUC | 172 | 87.1 | – | – |

| Sequence | apparent Kd [1] [nM] | apparent Kd [2] [nM] | apparent Kd [3] [nM] | apparent Kd [4] [nM] |
| --- | --- | --- | --- | --- |
| GAAUAAUUGAUCCAUUUUUAAAACAUGAGGAUCACCCAUGUGCAGGAUAUCGAUAGUUUUAAAUUCGAGAAGGGCAAGAACUGU | 128 | 173 | – | – |
| GAAUGCCUGUCGAUGCUCGACAUGAGGAUCACCCAUGUAUAGCAGGAUAUGCAGAACUGACUCGUGCAGAAGGGCUAUACCUAA | 18.8 | 47.7 | – | – |
| GAAUGGGAGUAGAAGGUACGUUAUUAGUUAAGGUAAGGAUAUACUAUAAUACAGACGACAUAUAAACAUGAGGAUCACCCAUGU | – | – | 10.3 | 6.55 |
| GAAUGGGUAGAGGAUAUCGCCAUUUCAUCGAGGUGAGAAGGUUACACAUGAGGAUCACCCAUGUCGCCAUUAGC | 66.5 | 56.7 | – | – |
| GAAUGUCGGGUAGGAUAUGACGUGCCACGGAGGUCAGAAGGGCCACGACAUGAGGAUCACCCAUGUACUAUGUUCCUUUUUCGA | 13.6 | 31.8 | – | – |
| GACACUAUGUUUGUCAGAUAGAGAGAGGAUAUGGGUCAUGAGACAUGAGGAUCACCCAUGUUUAAUCAGAAGGCUCGAGUACGA | – | – | 30.7 | 15.6 |
| GACAUGUGAGGAUAUCUGAUGUCUAACUUCGGUUAGACAUCAGAGAAGGCACAUGAGGAUCACCCAUGUCUGUC | 194 | 232 | – | – |
| GACGAGUGAGGAUAUGGUGAGUAGUGCCUGAGCGCUGCUCACCAGAAGGCACAUGAGGAUCACCCAUGUAUGUC | 13.5 | 17.6 | – | – |
| GACGGAUGUAUAGGAUAUCGACUGGAAUACAGUCGAGAAGGAUACAUGAGGAUCACCCAUGUAACCGUCAAUAAUAAUAAUAAU | 14 | 29.7 | – | – |
| GACGGAUGUAUAGGAUAUGCUGAGGAUAACUCAGCAGAAGGAUACAUGAGGAUCACCCAUGUAAUAAUAAUAAUAAUAACCGUC | 13.3 | 24.1 | – | – |
| GACGGUGAUGUAGGAUAUACGCUGGAAUACAGCGUAGAAGGACAUGAGGAUCACCCAUGUAAAGUGUCUCCAAAUAACACCGUC | 31.5 | 90.8 | – | – |
| GACUAGGCAGGAUAUACAUGAGGAUCACCCAUGUGUCUGCGAUAGGCACGUGAUUACUGUAGAAGGGCCUUGAC | – | 44.1 | – | – |
| GACUCGGGUGCAGGAUAUCCGCCGGAUCGCAGUGGAGAAGGGCGCCAAGCGAACAUGAGGAUCACCCAUGUAUCGGAGUUGAAC | – | – | 56.9 | 10.4 |
| GACUGAUUACAGAAGGUGUAAGACAUGAGGAUCACCCAUGUGAUAUAGGGUAUAUUUGAAUAUAACAAGGAUAUGUAUAAAUCA | – | – | 102 | 60.4 |
| GACUGAUUGUAGAAGGUACUUGAAUAUAUAUUUUAUCUCAUGUGACAUGAGGAUCACCCAUGUAGUAAGGAUAUACAUAUCACA | – | – | 52.9 | 42.2 |
| GACUUGCUGUCAGGAUAUAACCGUCCUACACGGUUAGAAGGGACAUGAGGAUCACCCAUGUGCCAGAGCGCACGAAUUUUUUAC | 10.8 | 50.9 | – | – |
| GAGAAGUCAGGAUAUGCAUGGCGGGACUUGCGUCGUGGCGUGCAGAAGGGACAUGAGGAUCACCCAUGUGGAGC | 114 | 161 | – | – |
| GAGAAGUCAGGAUAUGCAUGGCGGGACUUGCGUCGUGGCGUGCAGAAGGGACAUGAGGAUCACCCAUGUGGAGG | 169 | 243 | – | – |
| GAGAUGUGAGGAUAUCUAGACCAUGGAAAAGCCACGGUCCGAGAGAAGGCACAUGAGGAUCACCCAUGUGAUGA | 45.9 | 171 | – | – |

| Sequence | apparent Kd [1] [nM] | apparent Kd [2] [nM] | apparent Kd [3] [nM] | apparent Kd [4] [nM] |
| --- | --- | --- | --- | --- |
| GAGCUAUGAGGAUAUGCAUAUAUACGGUUUCGUGUGGUACUACAUGAGGAUCACCCAUGUAGAAGGCGUGGCAG | 17.4 | 17.9 | – | – |
| GAGCUGUGAGGAUAUACAUGAGGAUCACCCAUGUUAAGGAAGUCGGGAUUAAUUUAGUGUAGAAGGCACUUAUU | 39.9 | 41.6 | – | – |
| GAGGAACAUGAGGAUCACCCAUGUGAGGAUAUGCAUAGUGAGGUAGUAGAAGUUGAAUGCAGAAGGUACACUGA | 42.2 | 32.2 | – | – |
| GAGGACUGAAUAAAUAACUCAAAUACAUGAGGAUCACCCAUGUAGGAUAUCGUCAGGAAUACUGACGAGAAGGACAUACAGUCC | 13.4 | 19.2 | – | – |
| GAGUAGUUAAAAGGAUAUUGAUUAUUGUAGGAUCAAGAAGGUUUUAACAUGAGGAUCACCCAUGUAGGACUAUUCCUGUGUAUC | – | – | 16.5 | 14.8 |
| GAGUCACGAAUAAUAAUAAGAUCUACAUGAGGAUCACCCAUGUAGGAUAUGCAGUGGAAUACACUGCAGAAGGACAUACGUGAC | 14 | 17.5 | – | – |
| GAGUGCUGAGGAUAUACAUGAGGAUCACCCAUGUGCUUCAGCUAGGAGACUAGCAUUGGUAGAAGGUAGUACUC | 11.7 | 15.4 | – | – |
| GAGUGGAGGAAAGGAUAUACAAUGAUAAUCACAGUAGAAGGUUCUAACAUGAGGAUCACCCAUGUAGGACUAUACCAGAGAGGG | – | – | 13.1 | 12.5 |
| GAGUGGAUGAGACCGCGGGCGACAUGAGGAUCACCCAUGUUGCAGGAUAUCAGUGCGUCGGCGCCUGAGAAGGGCGACAAUCAU | 6.56 | 7.11 | – | – |
| GAGUGUGAAUAAGGAUAUAUGAGAGAGUGAGUAAUAGAAGGUAUACAAACAUGAGACAUGAGGAUCACCCAUGUAUCACCCAUG | – | – | 20.8 | 16.1 |
| GAUACACAUGAGGAUCACCCAUGUGAGGAUAUGAUACUAUGUACUUCGGUACAUAGUAUCAGAAGGCACAUUGA | 47.6 | 76.8 | – | – |
| GAUAGACAUGAGGAUCACCCAUGUGAGGAUAUGCGUACGUUGUCAGUAGGCGACGUGCGCAGAAGGCGCAAGUU | 77.1 | 46.5 | – | – |
| GAUAUGUUAGGAUAUCAAACCUUGUUGAAUCAACGAGCCAGUGAGAAGGAACAUGAGGAUCACCCAUGUGUCCG | 16.2 | 16.3 | – | – |
| GAUCCACAUGAGGAUCACCCAUGUGAGGAUAUGAUACUAUGUACUUCGGUACAUAGUAUCAGAAGGCAUAUUGA | 44 | 75.7 | – | – |
| GAUCCUUCUGUUAGGAUAUGCUUUGGGCUUCCGCAGCAGAAGGAACAUGAGGAUCACCCAUGUCCGAUGCCGUC | 80.5 | 98 | – | – |
| GAUCGAGAACUCACGGCGUUGCACAUGAGGAUCACCCAUGUGCAGGAUAUGGCCGCCGUCGGAGGCCAGAAGGGCACAGUAGGU | 10.2 | 20 | – | – |
| GAUCGCCAUGUCAGGAUAUCUUGUAUACCCACGUUAGAGAAGGGACAUGAGGAUCACCCAUGUACCCUGGUUUU | – | 16.4 | – | – |
| GAUCUGUGGCUUUCGCUUUGUUCACAUGAGGAUCACCCAUGUAGAAGGUAGCGGUUGAAAUUCGCUGAGGAUAUACAUAGGUGC | 24.4 | 52.7 | – | – |
